Measurements taken from PMC11452527 (Nature Communications, 2024).
Read-outs that look alike come from different tables or passages of the source.

Columns and labels:
αIIbβ3 [1] = biological target: T1, αIIbβ3 (Homo sapiens, UniProt P05106+P08514); assay: ODE model of inhibitor occupancy of αIIbβ3; conditions: ODEs Eq 16-22
[2] = Plasma protein binding by rapid equilibrium dialysis; format: in vitro ADME; conditions: human, platelet-free human plasma
αIIbβ3 [3] = conditions: cited from earlier work
C57BL/6J mice [4] = assay: Thrombin-induced femoral vein thrombosis model; format: in vivo, mouse; conditions: bolus tirofiban 0.025 μg/g, m-tirofiban 0.3 μg/g
αIIbβ3 [5] = biological target: T1, αIIbβ3; assay: LIBS AP5 epitope exposure on platelet αIIbβ3; format: cell-based; conditions: washed human platelets; tirofiban 0.17 μM, m-tirofiban 16 μM, Hr10 7.6 μM
How it was run: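 Washed platelets came from citrated blood of drug-free donors: PRP was spun with PGE1 (20 ng/ml final), washed in Ringer's citrate-dextrose, and resuspended in Tyrode's buffer (pH 7.4, 0.02% BSA, 1 mM Ca²⁺/Mg²⁺). Buffer or test compound was preincubated 20 min at RT without stirring, then ADP (20 µM) plus Alexa647-AP5 (10 µg/mL) was added for 30 min at RT. Samples were diluted, fixed in 2% paraformaldehyde, and read by flow-cytometric MFI. Mean + s.e., n = 4 donors.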

human PRP = assay: Thrombin-induced clot retraction in platelet-rich plasma; format: cell-based; conditions: read-out: IC50clot
platelets in whole blood = assay: ADP-induced platelet aggregation in 1:1 diluted whole blood; format: cell-based; conditions: Homo sapiens, read-out: IC50agg
C57BL/6J mice [6] = assay: Tail vein bleeding model; format: in vivo, mouse; conditions: at the dose that suppressed femoral VT
platelets = conditions: cited from earlier work

T1 sequence (P08514 32-887 limits assumed): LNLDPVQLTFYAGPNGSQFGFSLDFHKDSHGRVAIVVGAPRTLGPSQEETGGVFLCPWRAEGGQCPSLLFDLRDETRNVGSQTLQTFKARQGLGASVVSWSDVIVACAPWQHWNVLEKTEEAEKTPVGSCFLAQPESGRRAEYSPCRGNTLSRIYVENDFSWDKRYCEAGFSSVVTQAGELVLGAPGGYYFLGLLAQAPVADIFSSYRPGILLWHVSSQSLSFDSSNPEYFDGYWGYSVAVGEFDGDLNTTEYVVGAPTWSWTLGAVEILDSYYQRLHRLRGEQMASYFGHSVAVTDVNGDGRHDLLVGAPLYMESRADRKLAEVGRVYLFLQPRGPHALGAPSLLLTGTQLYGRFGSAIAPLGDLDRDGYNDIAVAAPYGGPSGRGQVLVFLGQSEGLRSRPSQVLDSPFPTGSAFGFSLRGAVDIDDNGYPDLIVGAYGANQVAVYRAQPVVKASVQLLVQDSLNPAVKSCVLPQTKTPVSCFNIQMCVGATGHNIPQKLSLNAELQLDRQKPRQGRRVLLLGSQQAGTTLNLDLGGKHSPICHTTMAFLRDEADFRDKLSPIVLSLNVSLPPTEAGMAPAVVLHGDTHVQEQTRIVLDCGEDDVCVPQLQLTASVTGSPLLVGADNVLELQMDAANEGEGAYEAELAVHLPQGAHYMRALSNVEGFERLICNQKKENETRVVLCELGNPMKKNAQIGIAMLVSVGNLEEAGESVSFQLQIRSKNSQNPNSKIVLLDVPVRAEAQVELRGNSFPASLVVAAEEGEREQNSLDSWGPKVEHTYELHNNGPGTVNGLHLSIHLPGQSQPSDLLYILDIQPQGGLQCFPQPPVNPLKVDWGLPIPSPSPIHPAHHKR
T1 sequence (P08514 891-1039 partner limits assumed): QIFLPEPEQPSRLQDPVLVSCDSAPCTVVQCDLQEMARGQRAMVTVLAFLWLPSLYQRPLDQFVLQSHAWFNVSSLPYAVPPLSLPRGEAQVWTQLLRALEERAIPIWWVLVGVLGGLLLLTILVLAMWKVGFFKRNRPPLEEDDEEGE
T1 sequence (P05106 27-788): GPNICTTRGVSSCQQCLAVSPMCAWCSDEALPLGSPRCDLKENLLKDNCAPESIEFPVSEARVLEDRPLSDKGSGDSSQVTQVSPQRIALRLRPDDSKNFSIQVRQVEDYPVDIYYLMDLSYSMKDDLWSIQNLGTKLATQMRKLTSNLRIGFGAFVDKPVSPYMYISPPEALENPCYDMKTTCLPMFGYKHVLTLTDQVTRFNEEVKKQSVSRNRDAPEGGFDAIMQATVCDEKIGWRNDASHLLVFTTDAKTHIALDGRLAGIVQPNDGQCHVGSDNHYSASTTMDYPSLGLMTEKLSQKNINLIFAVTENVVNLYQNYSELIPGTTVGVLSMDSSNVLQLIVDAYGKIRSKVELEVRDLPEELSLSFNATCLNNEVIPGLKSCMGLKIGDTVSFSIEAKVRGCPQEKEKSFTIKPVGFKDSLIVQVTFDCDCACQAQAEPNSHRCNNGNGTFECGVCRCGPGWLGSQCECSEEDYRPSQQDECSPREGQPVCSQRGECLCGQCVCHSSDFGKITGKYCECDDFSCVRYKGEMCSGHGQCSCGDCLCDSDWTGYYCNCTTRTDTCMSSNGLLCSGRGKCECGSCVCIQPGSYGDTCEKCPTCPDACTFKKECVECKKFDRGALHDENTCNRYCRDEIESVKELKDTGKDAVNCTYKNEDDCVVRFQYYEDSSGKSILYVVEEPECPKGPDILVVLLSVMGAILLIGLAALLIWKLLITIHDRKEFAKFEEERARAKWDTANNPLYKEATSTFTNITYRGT

CCCCS(=O)(=O)N[C@@H](Cc1ccc(OCCCCC2CCNCC2)cc1)C(=O)O [tirofiban]
concentration for 50% occupancy of αIIbβ3 (50% OCCL:T) (αIIbβ3 [1]; 1:1 diluted whole blood): 26.5 nM | concentration for 50% occupancy of αIIbβ3 (50% OCCL:T) (αIIbβ3 [1]; undiluted whole blood): 38.0 nM | fraction unbound at 24 h, 2 µM [2]: 0.413 ± 0.0303 | Kd (αIIbβ3 [3]; read-out: Kd for pretreated (inactive) αIIbβ3): 15 nM | total accumulation of fibrin vs untreated (C57BL/6J mice [4]): significant only at a p-value of 0.0606 | AP5 epitope expression above that seen with ADP (or thrombin) alone (αIIbβ3 [5]): large increase | IC50 (human PRP): 162 ± 61 nM | IC50 (platelets in whole blood): 6 ± 0.58 nM | bleeding time vs PBS (C57BL/6J mice [6]): prolonged bleeding time | bleeding vs PBS (C57BL/6J mice [6]): significant bleeding

fibrinogen
Kd (αIIbβ3 [3]; read-out: Kd,F of fibrinogen to αIIbβ3, assumed in ODE model ref 58): 143 nM

N=C(N)c1ccc(C(=O)N[C@@H](Cc2ccc([N+](=O)[O-])cc2)C(=O)N2CCc3nn(CC(=O)O)cc3C2)cc1 [UR-2922]
IC50clot/IC50agg ratio (platelets): 20.63 | Kd (αIIbβ3 [3]; read-out: mean Kd to αIIbβ3): 0.3 nM
